In ChEMBL document CHEMBL1629587, “Discovery of a small-molecule inhibitor of {beta}-1,6-glucan synthesis” (2009):
Converted amounts (≈) assume the structure as drawn. The source made the active and inactive calls. The rule behind the calls is not given here.

Columns and labels:
[1] = test system: Candida tropicalis; assay: Fungicidal activity against Candida tropicalis TIMM0313 after 24 hrs by microdilution method; assay type: functional; conditions: TIMM0313, 24 h
Procedure, shortened: (§1)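 Fungicidal concentration: after the MIC plate read, 4 μl from each well transferred into 200 μl MOPS-buffered RPMI, incubated 24 h at 30°C; MFC = lowest drug concentration with no visible growth.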

[2] = test system: Aspergillus sp.; assay: Antifungal activity against Aspergillus sp. at 32 ug/ml after 24 hrs by microdilution method; assay type: functional, organism-based
Procedure, shortened: (§2)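 CLSI broth microdilution run at 30°C instead of standard temperature; starting inoculum 1 × 10^3 to 3 × 10^3 cells/ml; DMSO under 1% final. Endpoints: MIC-0 = lowest concentration giving an optically clear well; MIC-2 = 50% drop versus drug-free control in absorbance at 570 nm with alamar blue redox indicator, used because treated cells clump.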

[3] = test system: Trichosporon asahii; assay: Antifungal activity against Trichosporon asahii ATCC 90039 at 32 ug/ml after 24 hrs by microdilution method; assay type: functional, organism-based; procedure, shortened: as §2
[4] = test system: Nakaseomyces glabratus; assay: Fungicidal activity against Candida glabrata IFO0622 after 24 hrs by microdilution method; assay type: functional; conditions: IFO0622, 24 h; procedure, shortened: as §1
[5] = test system: Candida albicans; assay: Inhibition of hyphal elongation of Candida albicans ATCC 24433 at 4 ug/ml after 6 hrs by microscopy; assay type: functional, organism-based
Procedure, shortened: (§3)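 Hyphae induced in HFM-7 medium (Lee's medium also used) on type I collagen-coated wells, drug 0, 1, 4 or 16 μg/ml; static culture at 37°C, viewed by light microscopy after 6 h or 24 h.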

[6] = test system: Pichia kudriavzevii; assay: Antifungal activity against Candida krusei TIMM0269 after 24 hrs by microdilution method; assay type: functional; conditions: TIMM0269, 24 h; procedure, shortened: as §2
[7] = test system: Saccharomyces cerevisiae; assay: […] activity against Saccharomyces cerevisiae AY-10 after 24 hrs by microdilution method; assay type: functional; conditions: AY-10, 24 h
[8] = test system: Nakaseomyces glabratus; assay: Induction of multibudding phenotype in Candida glabrata IFO0622 after 18 hrs by microscopy; assay type: functional, organism-based
Procedure, shortened: (§4)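 Exponential-phase cells suspended in RPMI 1640 with or without drug (2 μg/ml shown), shaken gently 18 h at 30°C, fixed in 3% glutaraldehyde in 0.1 M phosphate buffer, inspected by inverted light microscopy.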

[9] = test system: Cryptococcus neoformans; assay: Antifungal activity against Cryptococcus neoformans ATCC 90112 after 24 hrs by microdilution method; assay type: functional; conditions: ATCC 90112, 24 h; procedure, shortened: as §2
[10] = test system: Nakaseomyces glabratus; assay: Antifungal activity against Candida glabrata IFO0622 after 24 hrs by microdilution method; assay type: functional; conditions: IFO0622, 24 h; procedure, shortened: as §2
[11] = test system: Candida albicans; assay: Antifungal activity against Candida albicans ATCC 24433 after 24 hrs by microdilution method; assay type: functional; conditions: ATCC 24433, 24 h; procedure, shortened: as §2
[12] = test system: Candida tropicalis; assay: Antifungal activity against Candida tropicalis TIMM0313 after 24 hrs by microdilution method; assay type: functional; conditions: TIMM0313, 24 h; procedure, shortened: as §2
[13] = test system: Saccharomyces cerevisiae; assay: Inhibition of chitin synthesis in Saccharomyces cerevisiae AY-10 assessed as reduction in [14C]glucose incorporation at 0.078 to 1.25 ug/ml after 3 hrs; assay type: functional, organism-based
Procedure, shortened: (§5)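 Exponential cells in RPMI 1640 at A595 about 0.6, pulse-labelled with [14C]glucose 2 μCi/ml plus drug at 30°C, sampled at 1 and 3 h. Cell wall fractionated: mannan from 3% NaOH extracts at 80°C by Fehling's reaction; residue digested with Zymolyase 100T (1 mg/ml), insoluble part = chitin; β-1,3-glucan = total glucan minus dialysed β-1,6-glucan. Scintillation counting; % change versus untreated.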

[14] = test system: Clavispora lusitaniae; assay: Antifungal activity against Candida lusitaniae ATCC 200951 after 24 hrs by microdilution method; assay type: functional; conditions: ATCC 200951, 24 h; procedure, shortened: as §2
[15] = test system: Saccharomyces cerevisiae; assay: […] activity against Saccharomyces cerevisiae AY-10 transformed with pRS416-13 carrying ADP1 gene after 24 hrs by microdilution method; assay type: functional; conditions: AY-10, 24 h
[16] = test system: Candida albicans; assay: Inhibition of hyphal elongation of Candida albicans ATCC 24433 at 1 ug/ml after 24 hrs by microscopy; assay type: functional, organism-based; procedure, shortened: as §3
[17] = test system: Aspergillus terreus; assay: Antifungal activity against Aspergillus terreus ATCC 28301 after 24 hrs by microdilution method; assay type: functional; conditions: ATCC 28301, 24 h; procedure, shortened: as §2
[18] = test system: Candida albicans; assay: Fungicidal activity against Candida albicans ATCC 24433 after 24 hrs by microdilution method; assay type: functional; conditions: ATCC 24433, 24 h; procedure, shortened: as §1
[19] = test system: Saccharomyces cerevisiae; assay: Inhibition of mannan synthesis in Saccharomyces cerevisiae AY-10 assessed as reduction in [14C]glucose incorporation at 0.078 to 1.25 ug/ml after 1 hr; assay type: functional, organism-based; procedure, shortened: as §5
[20] = test system: Candida albicans; assay: Inhibition of hyphal elongation of Candida albicans ATCC 24433 at 4 ug/ml after 24 hrs by microscopy; assay type: functional, organism-based; procedure, shortened: as §3
[21] = test system: Saccharomyces cerevisiae; assay: Inhibition of mannan synthesis in Saccharomyces cerevisiae AY-10 assessed as reduction in [14C]glucose incorporation at 0.078 to 1.25 ug/ml after 3 hrs; assay type: functional, organism-based; procedure, shortened: as §5
[22] = test system: Candida albicans; assay: Antifungal activity against Candida albicans ATCC MYA-573 after 24 hrs by microdilution method; assay type: functional; conditions: ATCC MYA-573, 24 h; procedure, shortened: as §2
[23] = test system: Saccharomyces cerevisiae; assay: Fungicidal activity against Saccharomyces cerevisiae YPH500 after 24 hrs by microdilution method; assay type: functional; conditions: YPH500, 24 h; procedure, shortened: as §1
[24] = test system: PC-6; assay: Cytotoxicity against human PC6 cells; assay type: functional
Procedure, shortened: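 Human PC-6 lung cancer cells; growth inhibition read as GI50; DMSO kept below 0.5% final for human cells.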

[25] = test system: Escherichia coli; assay: Antibacterial activity against Escherichia coli NIHJ; assay type: functional
[26] = test system: Candida albicans; assay: Inhibition of hyphal elongation of Candida albicans ATCC 24433 at 16 ug/ml after 24 hrs by microscopy; assay type: functional, organism-based; procedure, shortened: as §3
[27] = test system: Saccharomyces cerevisiae; assay: Inhibition of chitin synthesis in Saccharomyces cerevisiae AY-10 assessed as reduction in [14C]glucose incorporation at 0.078 to 1.25 ug/ml after 1 hr; assay type: functional, organism-based; procedure, shortened: as §5
[28] = test system: Saccharomyces cerevisiae; assay: Antifungal activity against Saccharomyces cerevisiae YPH500 after 24 hrs by microdilution method; assay type: functional; conditions: YPH500, 24 h
Procedure, shortened: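 CLSI broth microdilution, incubated at 30°C, starting inoculum 1 × 10^3 to 3 × 10^3 cells/ml; drugs from DMSO, final DMSO below 1%. MIC-0 is the lowest concentration giving an optically clear well. MIC-2 is read with alamar blue as a 50% drop in A570 versus the drug-free control; both endpoints were recorded.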

[29] = test system: Candida albicans; assay: Induction of multibudding phenotype in Candida albicans ATCC 24433 after 18 hrs by microscopy; assay type: functional, organism-based; procedure, shortened: as §4
[30] = test system: Saccharomyces cerevisiae; assay: Fungicidal activity against Saccharomyces cerevisiae AY-10-R16 mutant after 24 hrs by microdilution method; assay type: functional; conditions: AY-10-R16, 24 h
[31] = test system: Saccharomyces cerevisiae; assay: […] activity against Saccharomyces cerevisiae AY-10 transformed with pRS416-31 carrying KRE6 gene after 24 hrs by microdilution method; assay type: functional; conditions: AY-10, 24 h
[32] = test system: Candida tropicalis; assay: Antifungal activity against Candida tropicalis ATCC 200956 after 24 hrs by microdilution method; assay type: functional; conditions: ATCC 200956, 24 h; procedure, shortened: as §2
[33] = test system: Saccharomyces cerevisiae; assay: Fungicidal activity against Saccharomyces cerevisiae CT-1a mutant after 24 hrs by microdilution method; assay type: functional
[34] = test system: Cryptococcus neoformans; assay: Antifungal activity against Cryptococcus neoformans ATCC 90112 at 32 ug/ml after 24 hrs by microdilution method; assay type: functional, organism-based; procedure, shortened: as §2

With `CCc1c(C)c(C#N)c2nc3ccccc3n2c1NCCN(CC)CC` the MFC [1] was > 32 mg/L, the Activity [2] was “inactive” and the Activity [3] was “inactive”. For the same molecule, the MFC [4] was 32 mg/L (≈ 91.6 µM), the inhibition [5] was “Active” and the MIC [6] was 16 mg/L (≈ 45.8 µM). The MIC50 [6] was 8 mg/L (≈ 22.9 µM), the MIC [7] was 2 mg/L (≈ 5.72 µM) and the Activity [8] was “Active”. The MIC [9] was > 32 mg/L, the MIC50 [9] was > 32 mg/L and the MIC [10] was 2 mg/L (≈ 5.72 µM). For the same molecule, the MIC50 [10] was 1 mg/L (≈ 2.86 µM), the MIC [11] was 32 mg/L (≈ 91.6 µM) and the MIC50 [11] was 8 mg/L (≈ 22.9 µM). The MIC [12] was 8 mg/L (≈ 22.9 µM), the MIC50 [12] was 1 mg/L (≈ 2.86 µM) and the inhibition [13] was “inactive”. It also gave an MIC [14] of 16 mg/L (≈ 45.8 µM), an MIC50 [14] of 8 mg/L (≈ 22.9 µM) and an MIC [15] of 4 mg/L (≈ 11.4 µM). The inhibition [16] was “Active”, the MIC [17] was > 32 mg/L and the MIC50 [17] was > 32 mg/L. The MFC [18] was > 32 mg/L, the inhibition [19] was “inactive” and the inhibition [20] was “Active”. For the same molecule, the inhibition [21] was “inactive”, the MIC [22] was 32 mg/L (≈ 91.6 µM) and the MIC50 [22] was 16 mg/L (≈ 45.8 µM). The MFC [23] was > 32 mg/L, the GI50 [24] was > 16 mg/L and the MIC [25] was > 32 mg/L. For the same molecule, the inhibition [26] was “Active”, the inhibition [27] was “inactive” and the MIC [28] was 2 mg/L (≈ 5.72 µM). For the same molecule, the MIC50 [28] was 1 mg/L (≈ 2.86 µM), the Activity [29] was “Active” and the MIC [30] was 4 mg/L (≈ 11.4 µM). It also gave an MIC [31] of 32 mg/L (≈ 91.6 µM), an MIC [32] of 1 mg/L (≈ 2.86 µM) and an MIC50 [32] of 1 mg/L (≈ 2.86 µM). For the same molecule, the MIC [33] was 8 mg/L (≈ 22.9 µM) and the Activity [34] was “inactive”.
